The text below walks through data of PubChem BioAssay.

Experiment [1] in a line: reducers of endogenous Her2 protein level, primary screen, SKBR3 breast tumor cells, AlphaScreen, ATP viability (AID 461;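 active = Her2 level under about 52% in both replicate screens, with viability over 70% of control, limit read from the data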;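 as to Her2 level: lower value means less Her2 protein in the cells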;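 as to viability: percent of carrier control wells set as 100% viability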). The settings on record: 18-24 h, measured here: SKBR3 viability, ATP luminescence, at 10 µM. In general terms: In Alpha technology, singlet oxygen from a donor bead excites a nearby acceptor bead.
For experiment [2], the target named is Receptor tyrosine-protein kinase erbB-2 (Homo sapiens) (UniProt P04626). Described as above. The settings on record: 18-24 h, at 10 µM, stronger effect = lower value.
Sequence of Receptor tyrosine-protein kinase erbB-2 (Homo sapiens) (P04626 whole entry, looked up): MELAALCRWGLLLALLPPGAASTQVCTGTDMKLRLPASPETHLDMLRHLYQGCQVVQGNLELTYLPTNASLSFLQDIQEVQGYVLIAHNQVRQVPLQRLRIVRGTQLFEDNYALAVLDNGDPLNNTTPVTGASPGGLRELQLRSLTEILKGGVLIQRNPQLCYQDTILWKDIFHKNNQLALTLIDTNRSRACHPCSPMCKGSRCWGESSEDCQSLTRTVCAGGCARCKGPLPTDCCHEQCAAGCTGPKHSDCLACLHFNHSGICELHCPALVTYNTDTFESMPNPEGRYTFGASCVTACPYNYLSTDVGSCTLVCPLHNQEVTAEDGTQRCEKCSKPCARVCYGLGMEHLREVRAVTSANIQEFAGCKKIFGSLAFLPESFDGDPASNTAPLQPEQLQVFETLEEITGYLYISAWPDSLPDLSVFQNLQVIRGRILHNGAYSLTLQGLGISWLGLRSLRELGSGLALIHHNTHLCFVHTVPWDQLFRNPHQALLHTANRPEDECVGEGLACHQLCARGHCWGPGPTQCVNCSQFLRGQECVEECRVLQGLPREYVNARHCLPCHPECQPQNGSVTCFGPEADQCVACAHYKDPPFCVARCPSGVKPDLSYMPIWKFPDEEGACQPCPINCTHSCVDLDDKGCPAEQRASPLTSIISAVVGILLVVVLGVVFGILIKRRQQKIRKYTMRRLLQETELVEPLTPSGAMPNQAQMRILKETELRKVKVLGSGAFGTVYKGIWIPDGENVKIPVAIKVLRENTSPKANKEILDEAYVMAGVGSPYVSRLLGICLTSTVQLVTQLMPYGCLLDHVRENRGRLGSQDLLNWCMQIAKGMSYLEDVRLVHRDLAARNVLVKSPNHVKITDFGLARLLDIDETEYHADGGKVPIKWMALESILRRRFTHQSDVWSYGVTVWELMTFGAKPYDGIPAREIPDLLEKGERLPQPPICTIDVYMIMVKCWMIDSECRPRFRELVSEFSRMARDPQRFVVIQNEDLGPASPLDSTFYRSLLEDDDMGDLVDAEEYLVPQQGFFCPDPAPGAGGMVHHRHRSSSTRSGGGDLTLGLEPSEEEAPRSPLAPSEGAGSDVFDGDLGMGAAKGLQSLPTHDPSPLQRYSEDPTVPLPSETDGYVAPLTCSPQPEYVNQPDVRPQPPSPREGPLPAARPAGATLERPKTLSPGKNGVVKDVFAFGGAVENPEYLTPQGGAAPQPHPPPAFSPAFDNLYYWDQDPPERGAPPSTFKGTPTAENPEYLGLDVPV
The nature of experiment [3]: SK-BR-3 cell growth inhibitors, pilot screen, 24 h, human (AID 572).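 Also: compound exposure lasted between 18 and 24 h rather than exactly 24 h; 100% = carrier-treated control wells.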 The settings on record: SK-BR-3 viability, CellTiter-Glo luminescence, at 10 µM, stronger effect = lower value. Background: ATP-based viability assays read luminescence as a measure of living cells.
The nature of experiment [4]: HUVEC growth inhibition – cell-based, human, primary screen (AID 575;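 active = viability at or below 30% in both replicate assays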;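 also: 100% = median of untreated cell wells with 0.1% DMSO on each plate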). Particulars: HUVEC proliferation, CellTiter-Glo luminescence, 72 h; at 10 µM; stronger effect = lower value. In a few lines:
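System: primary human umbilical vein endothelial cells; Quantity: 1250 endothelial cells in each well; Buffer or medium: supplemented EBM, 2% fetal bovine serum; Doses: one dose, 10 µM final, 0.1% DMSO; Incubation: 72 h compound incubation; Technique: ATP-based CellTiter-Glo luminescent read; Evaluation: percent of median DMSO-control luminescence; Controls: vehicle and MePR control wells.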

A short description of experiment [5]: growth inhibitors of H69AR lung tumor, primary screen, human, duplicate replicates (AID 580;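 active = viability at or under a set limit in both replicates, limit being median viability minus 3 SD, cut at about 48% in these data, passing the limit was not always enough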;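 also: 100% = mean luminescence of untreated wells and 0% = no signal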). The settings on record: H69AR lung tumor cells viability, ATP luminescence, 72 h; at 10 µM; stronger effect = lower value.
A short description of experiment [6]: reversal of MRP1-mediated doxorubicin resistance, pilot screen, H69AR cells, doxorubicin co-treatment (AID 601;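 active = viability loss from added drug above about 55%, and viability with drug at most 40%, in both replicates, limit read from the data, passing the limit was not always enough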). The settings on record: CellTiter-Glo, 72 h, at 10 µM; for differential viability (reversal): stronger effect = higher value.
The nature of experiment [7]: 384-well plate pilot, post-Golgi transport modulator project, inhibition of yeast transport mutant growth (AID 636; in the data active = inhibition above about 31%). Particulars: absorbance 615 nm, about 18 h, stronger effect = higher value.
The nature of experiment [8]: growth suppression of yeast trafficking mutant, preliminary HTS, modulators of trafficking downstream of Golgi apparatus project, 1536-format plate, OD 615 nm (AID 637; in the data active = inhibition above about 30%). The settings on record: yeast transport mutant growth, absorbance 615 nm, 18 h; stronger effect = higher value.
Where [9] appears, read: H69AR cells + 2 uM doxorubicin, measured here: viability with 2 uM doxorubicin, stronger effect = lower value.
Setting [10] is: H69AR cells, compound alone cytotoxicity.

Activity calls are given as the source filed them.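 The calls were made as follows, unless noted: active = viability at or below 10% of carrier control in both of two separate runs; inconclusive = viability at or below 10% in only one of the two runs; inactive = the rest.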

What is called viability is a read-out of living cells in per cent, often relative to untreated cells. The inhibition is the relative decrease from the control value, in per cent. `CCCCc1noc2c1/C(=N\O)CC(c1ccccc1)C2` (stereo not given): the viability in experiment [1] was 86%; in experiment [3] it was 86% (inactive); in experiment [4] it was 108% (inactive); in experiment [5], 90.5% (inactive); in experiment [6] (setting [9]) it was 91.3%; in experiment [6] (setting [10]) it was 90.5%. Besides, the Her2 level in experiment [2] is 82.5% (inactive). Further, the differential viability (reversal) in experiment [6] (H69AR cells + 2 uM doxorubicin) was -0.815% (inactive). For the same molecule, the inhibition in experiment [7] was 3.11% (inactive); in experiment [8], -3.77% (inactive).

As for `CCOc1ccccc1CNC(=O)CCN1C(=O)COc2ccccc21`, the viability in experiment [1] is 104%; in experiment [3] it was 104% (inactive); in experiment [4] it was 88.8% (inactive); in experiment [5], 92.9% (inactive); in experiment [6] (setting [9]) it was 89.5%; in experiment [6] (setting [10]), 92.9%. Further, the Her2 level in experiment [2] was 110% (inactive). Further, in experiment [6] (H69AR cells + 2 uM doxorubicin), the differential viability (reversal) was 3.42% (inactive). Also, the inhibition in experiment [7] was -1.15% (inactive); in experiment [8], -7% (inactive).

Take `COc1cccc(CNc2cccc3cccnc23)c1O`: the viability in experiment [1] was 102%; in experiment [3], 102% (inactive); in experiment [4] it was 73.5% (inactive); in experiment [5], 78.4% (inactive); in experiment [6] (setting [9]), 93%; in experiment [6] (setting [10]) it was 78.4%. Also, the Her2 level in experiment [2] was 82.5% (inactive). In addition, the differential viability (reversal) in experiment [6] (H69AR cells + 2 uM doxorubicin) was -14.6% (inactive). In addition, the inhibition was -3.16% (inactive) in experiment [7] and -1.97% (inactive) in experiment [8].

`CN1C2C=C3C(C#N)=C(N)C(C#N)(C#N)[C@@H](c4ccc(Cl)cc4)[C@@H]3C1CC2` (stereo not given in full): the viability was 95% in experiment [1]; 95% (inactive) in experiment [3]; 91.3% (inactive) in experiment [4]; 68.9% (inactive) in experiment [5]; 94.9% in experiment [6] (setting [9]); 68.9% in experiment [6] (setting [10]). Further, the Her2 level in experiment [2] is 87% (inactive). Further, the differential viability (reversal) in experiment [6] (H69AR cells + 2 uM doxorubicin) is -26.1% (inactive). Further, the inhibition is -5.73% (inactive) in experiment [7] and -0.32% (inactive) in experiment [8].

As for `Cc1oc2nc(SCCCC(=O)NCCCO)nc(N)c2c1C`, the viability is 91.5% in experiment [1]; 91.5% (inactive) in experiment [3]; 103% (inactive) in experiment [4]; 107% (inactive) in experiment [5]; 98.8% in experiment [6] (setting [9]); 107% in experiment [6] (setting [10]). The Her2 level in experiment [2] was 85% (inactive). Besides, in experiment [6] (H69AR cells + 2 uM doxorubicin), the differential viability (reversal) was 7.75% (inactive). Further, the inhibition is -0.79% (inactive) in experiment [7] and 4.75% (inactive) in experiment [8].

As to `COC(=O)Nc1nc2c(C)cccc2s1`, the viability in experiment [1] was 114%; in experiment [3], 114% (inactive); in experiment [4], 56.1% (inactive); in experiment [5] it was 85.4% (inactive); in experiment [6] (setting [9]), 73.5%; in experiment [6] (setting [10]), 85.4%. For the same molecule, the Her2 level in experiment [2] was 88% (inactive). Also, the differential viability (reversal) in experiment [6] (H69AR cells + 2 uM doxorubicin) is 11.9% (inactive). In addition, the inhibition was 1.18% (inactive) in experiment [7] and 8.33% (inactive) in experiment [8].

Regarding `O=C(Nc1ccc(F)cc1F)NC1CC(=O)N(Cc2ccccc2)C1` (stereo not given), the viability is 92.5% in experiment [1]; 92.5% (inactive) in experiment [3]; 109% (inactive) in experiment [4]; 95.1% (inactive) in experiment [5]; 94.8% in experiment [6] (setting [9]); 95.1% in experiment [6] (setting [10]). Moreover, the Her2 level in experiment [2] was 89.5% (inactive). For the same molecule, the differential viability (reversal) in experiment [6] (H69AR cells + 2 uM doxorubicin) was 0.32% (inactive). For the same molecule, the inhibition in experiment [7] is 1.78% (inactive); in experiment [8], 26.2% (inactive).

Regarding `COc1ccc(-n2c(Cc3cccn3C)nnc2SCC(=O)Nc2cccc(C)c2C)cc1`, the viability in experiment [1] is 88.5%; in experiment [3] it was 88.5% (inactive); in experiment [4] it was 91.4% (inactive); in experiment [5] it was 93.8% (inactive); in experiment [6] (setting [9]), 96.7%; in experiment [6] (setting [10]), 93.8%. The Her2 level in experiment [2] was 97% (inactive). The differential viability (reversal) in experiment [6] (H69AR cells + 2 uM doxorubicin) is -2.92% (inactive). In addition, the figures for the inhibition in experiment [7] and in experiment [8] were -0.64% (inactive) and -6.67% (inactive), respectively.

For the molecule `Cc1ccc2c(CNCc3ccco3)cc(=O)oc2c1`, the viability was 117% in experiment [1]; 117% (inactive) in experiment [3]; 84.1% (inactive) in experiment [4]; 93.5% (inactive) in experiment [5]; 81.9% in experiment [6] (setting [9]); 93.5% in experiment [6] (setting [10]). Moreover, in experiment [2], the Her2 level was 94.5% (inactive). Besides, the differential viability (reversal) in experiment [6] (H69AR cells + 2 uM doxorubicin) was 11.5% (inactive). Also, the inhibition in experiment [7] is -1.07% (inactive); in experiment [8], -4.03% (inactive).

For the molecule `CCS(=O)(=O)N1CCCC(c2nc(-c3cccc(OC)c3)no2)C1` (stereo not given), the viability is 100% in experiment [1]; 100% (inactive) in experiment [3]; 96.7% (inactive) in experiment [4]; 92.7% (inactive) in experiment [5]; 92.2% in experiment [6] (setting [9]); 92.7% in experiment [6] (setting [10]). Moreover, the Her2 level in experiment [2] was 110% (inactive). The differential viability (reversal) in experiment [6] (H69AR cells + 2 uM doxorubicin) is 0.525% (inactive). The figures for the inhibition in experiment [7] and in experiment [8] were -3.84% (inactive) and -2.7% (inactive), respectively.

On to `CCOc1ccc(C(=O)N2CCC(C(=O)c3ccc4c(c3)OCCO4)CC2)cc1`, for which the viability in experiment [1] was 84.5%; in experiment [3] it was 84.5% (inactive); in experiment [4], 77.8% (inactive); in experiment [5] it was 86.3% (inactive); in experiment [6] (setting [9]), 86.1%; in experiment [6] (setting [10]), 86.3%. Also, the Her2 level in experiment [2] was 79.5% (inactive). In experiment [6] (H69AR cells + 2 uM doxorubicin), the differential viability (reversal) is 0.19% (inactive). Besides, the inhibition in experiment [7] was -4.61% (inactive); in experiment [8], -6.91% (inactive).

`COC(=O)c1ccccc1NC(=O)CSc1nnc(-c2ccncc2)o1`: the viability in experiment [1] is 98%; in experiment [3], 98% (inactive); in experiment [4] it was 103% (inactive); in experiment [5], 101% (inactive); in experiment [6] (setting [9]) it was 92.4%; in experiment [6] (setting [10]), 101%. Moreover, the Her2 level in experiment [2] is 81.5% (inactive). Further, the differential viability (reversal) in experiment [6] (H69AR cells + 2 uM doxorubicin) is 8.3% (inactive). The inhibition was -4.67% (inactive) in experiment [7] and 0.95% (inactive) in experiment [8].

With `O=C(NC1CCCC1)c1c[nH]c2ccc(F)cc2c1=O`, the viability in experiment [1] is 97.5%; in experiment [3], 97.5% (inactive); in experiment [4], 92.6% (inactive); in experiment [5] it was 92% (inactive); in experiment [6] (setting [9]), 82.1%; in experiment [6] (setting [10]) it was 92%. The Her2 level in experiment [2] was 90.5% (inactive). The differential viability (reversal) in experiment [6] (H69AR cells + 2 uM doxorubicin) was 9.81% (inactive). The results for the inhibition in experiment [7] and in experiment [8] were -5.41% (inactive) and -3.67% (inactive), respectively.

Consider `Cn1cccc1C1NC(=O)c2c(sc3c2CCC(C(C)(C)C)C3)N1` (stereo not given), for which the viability in experiment [1] was 110%; in experiment [3], 110% (inactive); in experiment [4] it was 125% (inactive); in experiment [5] it was 90.4% (inactive); in experiment [6] (setting [9]) it was 101%; in experiment [6] (setting [10]), 90.4%. Further, the Her2 level in experiment [2] was 77.5% (inactive). Also, the differential viability (reversal) in experiment [6] (H69AR cells + 2 uM doxorubicin) was -11% (inactive). Further, the values for the inhibition in experiment [7] and in experiment [8] were -9.86% (inactive) and 1.67% (inactive), respectively.
